High-throughput results as filed in PubChem BioAssay.
Most compounds without a hit are left out; they make up all but 2.3% or so of the library.
TRPC4 act: activators of mouse TRPC4 channel. B-score at 10 µM. HEK293 TRPC4beta/mu-opioid, Fluo4 calcium fluorescence; stronger effect = higher value. Q9QUQ5. 0.49% of 310,000 active;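 active = B-score above 5 SD of library B-scores, and initial fluorescence ratio not above library mean plus 5 SD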;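 note: positive B-score marks a calcium rise read as TRPC4 activation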
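Material: TRPC4beta and mu-opioid receptor HEK293 stable cells | Incubation: 45 min room-temperature Fluo4 loading, 110 s read | Detection: Kinetic Fluo4 calcium fluorescence | Measure: Integrated baseline-normalised fluorescence ratio, converted to per-well B score | Benchmarks: Low control buffer alone, high control maximal DAMGO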
TRPC4 potent: TRPC4 (mouse) allosteric potentiation; HEK293 TRPC4beta/mu-opioid, DAMGO EC20, Fluo-4 Ca2+ flux; stronger effect = higher value; B-score at 10 µM; 0.42% of 310,000 active; AID 2227;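 active = B-score of calcium response area above 5 SD of library B-scores, with initial fluorescence ratio within 5 SD of library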
TRPC6 act: activators of mouse TRPC6 channel. Q61143. HEK293-TRPC6 membrane potential dye fluorescence; stronger effect = higher value. B-score at 10 µM. 0.13% of 310,000 active. AID 2550;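 active = B-score of the integrated fluorescence ratio above library mean plus 3 SD, and starting fluorescence ratio within library mean plus 5 SD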;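 note: higher score means more depolarization so channel activation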
Target sequence (Q61143 whole entry, looked up): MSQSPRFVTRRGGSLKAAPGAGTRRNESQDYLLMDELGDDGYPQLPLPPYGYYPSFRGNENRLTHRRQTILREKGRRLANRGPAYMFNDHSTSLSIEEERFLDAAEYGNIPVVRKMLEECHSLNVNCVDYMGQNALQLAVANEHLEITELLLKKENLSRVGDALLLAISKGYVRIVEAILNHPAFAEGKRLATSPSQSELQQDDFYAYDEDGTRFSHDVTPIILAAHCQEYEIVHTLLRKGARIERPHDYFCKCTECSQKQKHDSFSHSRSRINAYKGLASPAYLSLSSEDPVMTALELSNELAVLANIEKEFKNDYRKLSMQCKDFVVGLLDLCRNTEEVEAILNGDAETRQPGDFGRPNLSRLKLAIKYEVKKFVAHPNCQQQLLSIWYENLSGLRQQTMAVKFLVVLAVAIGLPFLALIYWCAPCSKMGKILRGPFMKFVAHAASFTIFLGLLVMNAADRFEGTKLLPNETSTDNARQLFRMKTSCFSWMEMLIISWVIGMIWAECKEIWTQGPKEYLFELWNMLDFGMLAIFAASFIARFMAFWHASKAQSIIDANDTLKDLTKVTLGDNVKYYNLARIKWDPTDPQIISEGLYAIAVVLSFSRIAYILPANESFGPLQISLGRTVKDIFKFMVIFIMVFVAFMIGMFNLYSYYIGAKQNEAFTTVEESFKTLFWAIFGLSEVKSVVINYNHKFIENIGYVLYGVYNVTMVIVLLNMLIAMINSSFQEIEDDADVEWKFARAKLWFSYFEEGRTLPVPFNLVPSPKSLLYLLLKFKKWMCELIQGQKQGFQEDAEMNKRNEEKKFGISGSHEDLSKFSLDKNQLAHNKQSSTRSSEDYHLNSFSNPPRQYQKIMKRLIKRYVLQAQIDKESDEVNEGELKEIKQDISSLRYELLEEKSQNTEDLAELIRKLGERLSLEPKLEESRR
TRPC6 inhibitor: blocks the mouse TRPC6 cation channel; B-score at 10 µM; 1.1% of 310,000 active; HEK293-TRPC6, membrane potential dye, ACh-evoked depolarization; stronger effect = lower value;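 active = B-score under library mean minus 3 SD, initial fluorescence not abnormally high, positive integrated signal ratio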;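 note: B-score derived from integrated fluorescence ratio over the kinetic read; more negative B-score means stronger inhibition of depolarization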
TRPC4 inh: TRPC4 (mouse) channel inhibition | AID 2247 | B-score at 10 µM | HEK293 TRPC4beta/mu-opioid, DAMGO-evoked Fluo4 calcium flux; stronger effect = lower value | 0.39% of 300,000 active | Q9QUQ5;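 active = B-score over 3 SD under the library average, no early fluorescence shift, positive overall ratio signal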
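Signal: kinetic Fluo4 fluorescence imaging of calcium influx. Material: stable TRPC4beta/mu-opioid receptor HEK293 cells. Probe or stimulus: DAMGO in two steps, submaximal then maximal.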
TRPC4 sel inh 2: second selectivity test of TRPC6 inhibitors: effect on mouse TRPC4. AID 2776. shares compounds with TRPC6 inhibitor. inhibition, % at 10 µM. HEK293 TRPC4/MOR, membrane potential dye fluorescence; channel activated by saturating DAMGO dose. 42% of 920 active;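 active = compounds whose fluorescence signal differed from control wells by over 3 SD, either direction, in both duplicate plates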
TRPC4 spec: tests whether TRPC6 inhibitors also affect mouse TRPC4; activity change, negative = inhibition, % at 10 µM; HEK293 TRPC4/mu-opioid, membrane potential fluorescence; shares compounds with TRPC6 inhibitor; AID 2777; 61% of 920 active;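 active = rise or fall in signal beyond 3 SD of buffer-only wells in both replicate plates, either sign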;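 note: integrated kinetic ratio of fluorescence range over baseline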
HEK293 MPD ctr 2-1: second check of TRPC6 inhibitor effects in parental HEK293 cells; AID 2779; parental HEK293 membrane potential dye fluorescence; maximal acetylcholine challenge after compound addition; shares compounds with TRPC6 inhibitor; signal change vs control, % at 10 µM; 31% of 920 active;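 active = membrane potential signal moving either way by over 3 SD of the maximum-effect control, in both duplicate plates, meaning non-specific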
HEK293 MPD ctr-1: checks TRPC6 inhibitor effects in parental HEK293 cells; parental HEK293 membrane potential dye fluorescence; AID 2780; 60% of 920 active; shares compounds with TRPC6 inhibitor; membrane potential signal change, % at 10 µM;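 active = membrane potential signal shifting up or down by more than 3 SD of buffer-only wells, on both duplicate plates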
HEK293 MPD ctr-2: counter-screen for TRPC6 modulators: effect in parental HEK293 cells. shares compounds with TRPC6 inhibitor. membrane potential dye fluorescence. membrane potential signal change, % at 10 µM. 51% of 2,400 active. AID 488924;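 active = membrane potential signal moves up or down beyond 5 SD from buffer-only wells, on both duplicate plates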
HEK293 MPD ctr 2-2: second check of TRPC6 modulator effects in parental HEK293 cells; shares compounds with TRPC6 inhibitor; membrane potential dye fluorescence; after compound, maximal acetylcholine stimulation; inhibition, % at 10 µM; 14% of 2,400 active; AID 488926;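 active = membrane potential signal drops by more than 5 SD from the mean control signal, in both duplicate plates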
TRPC4 ctr mod: tests whether TRPC6 modulators also affect mouse TRPC4; 69% of 2,400 active; HEK293 TRPC4/mu-opioid, membrane potential fluorescence; AID 488927; percent change from control (negative = decrease, positive = increase), % at 10 µM; shares compounds with TRPC6 inhibitor;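 active = membrane potential signal moved up or down beyond 5 SD of buffer control wells, in both duplicate plates, actives on both sides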
TRPC4 ctr inh 2: second selectivity test of TRPC6 modulators against mouse TRPC4. shares compounds with TRPC6 inhibitor. HEK293 TRPC4/mu-opioid, membrane potential dye fluorescence; stimulated with maximal-effect DAMGO. inhibition, % at 10 µM. 55% of 2,400 active;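 active = drop in membrane potential signal beyond 5 SD of the control wells in both duplicate plates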;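 note: TRPC4 counter screen for TRPC6 hits run under conditions tuned for TRPC6 not TRPC4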
TRPC6 block conf: mouse TRPC6 inhibitor confirmation. shares compounds with TRPC6 inhibitor. HEK293-TRPC6, membrane potential dye, ACh-evoked depolarization. inhibition, % at 10 µM. 43% of 3,300 active;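 active = fluorescence ratio falls more than 5 SD below the full-stimulation control mean, in both duplicate runs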;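 note: integrated fluorescence ratio of peak minus minimum over baseline after agonist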
TRPC6 act conf: confirmation of mouse TRPC6 activators. shares compounds with TRPC6 inhibitor. activation, % at 10 µM. AID 488961. 11% of 2,800 active. HEK293-TRPC6 membrane potential dye fluorescence, FDSS;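 active = ratio signal rise beyond 5 SD above unstimulated control wells' mean, seen in both duplicate runs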
Hits are given with their value; n = inactive; x = no result shown.

SMILES	TRPC4 act	TRPC4 potent	TRPC6 act	TRPC6 inhibitor	TRPC4 inh	HEK293 MPD ctr-2	HEK293 MPD ctr 2-2	TRPC4 ctr mod	TRPC4 ctr inh 2	TRPC6 block conf	TRPC6 act conf	others
CC(C)c1[nH]nc2c1C(Cc1ccccc1)C(C#N)=C(N)O2 (stereo not given)	n	n	n	-6.4	n	n	n	n	n	n	n
CCNC(=O)COC(=O)/C=C/c1cccc(F)c1	n	n	n	n	n	x	x	x	x	x	x
CN(C)c1ccc(Nc2nc(N)c3ccccc3n2)cc1	n	n	n	-7.33	n	-181.5%	89.5%	-45.0%	86.0%	84.5%	n
CCc1ccc(NC(=O)C2CCCN(S(=O)(=O)c3cnc[nH]3)C2)cc1 (stereo not given)	n	n	n	-6.1	n	n	n	n	n	n	n
O=C(c1ccccc1)c1ccc(C(=O)N2CCCC(C(F)(F)F)C2)cc1 (stereo not given)	n	n	n	n	n	x	x	x	x	x	x
CCOC(=O)c1nnn2c1nc(Nc1cccc(C(F)(F)F)c1)c1ccccc12	n	n	n	n	n	x	x	x	x	x	x
Cc1ccc(NC(=O)CCC(=O)n2nc(C)cc2C)c(C)c1	n	n	n	-5.88	n	n	n	n	n	n	n
COc1ccc(Br)cc1S(=O)(=O)Nc1ncccc1C	n	n	n	n	n	x	x	x	x	x	x
CCNc1nc(SCC(N)=O)nc2sc3c(c12)CCN(C)C3	n	n	n	-6.62	n	-196.5%	n	-38.5%	43.0%	51.5%	n
CCN(CCNC(=O)C1CCN(S(=O)(=O)c2cccc3nsnc23)CC1)c1ccccc1	n	n	n	n	n	x	x	x	x	x	x
CCN(c1cccc(C)c1)S(=O)(=O)c1cc(CN2C(=O)c3cccnc3C2=O)ccc1OC	n	n	n	n	n	x	x	x	x	x	x
CCn1c2ccc(C)cc2c2nnc(NN)nc21	n	n	n	n	n	x	x	x	x	x	x
N#Cc1ccc(-c2csc(NC(=O)c3ccc(S(=O)(=O)N4CCc5ccccc5C4)cc3)n2)cc1	n	n	n	n	n	x	x	x	x	x	x
O=C(NCc1ccccc1)C1=C[C@@H](c2ccc(Br)cc2)C[C@@H](OCc2ccc(CO)cc2)O1	n	n	n	n	n	x	x	x	x	x	x
CCN1CCN(c2cc(C)c3cc(NC(=O)c4ccncc4)ccc3n2)CC1	n	n	n	-5.5	n	-100%	n	n	n	n	n
Cc1ccc(C(=O)Nc2cccc(N(C)S(C)(=O)=O)c2)cc1S(=O)(=O)Nc1ccccc1	n	n	n	-7.74	n	x	x	x	x	n	n	TRPC4 sel inh 2=n;TRPC4 spec=n;HEK293 MPD ctr 2-1=n;HEK293 MPD ctr-1=n
CSc1nc(N)c2c3c(sc2n1)CN(C)CC3	n	n	n	-7	n	-124%	n	-25%	n	n	n
Cc1ccn2c(=O)c(NC(=O)c3cccs3)c(C)nc2c1	n	n	n	n	n	x	x	x	x	x	x
CCCCCCCCCCn1ccc(=N)cc1	n	n	n	-9.1	n	x	x	x	x	56%	n	TRPC4 sel inh 2=n;TRPC4 spec=n;HEK293 MPD ctr 2-1=n;HEK293 MPD ctr-1=n
C=COCCNC(=S)N1CCOCCOCCN(C(=S)NCCOC=C)CCOCC1	n	n	n	-4.99	n	n	n	n	39.5%	n	n
CCCNC(=O)c1c[nH]c2ccc(S(=O)(=O)N(C)c3ccc(OCC)cc3)cc2c1=O	n	n	n	n	n	x	x	x	x	x	x
CSc1nnc(C2CCN(CC(=O)Nc3ccccc3N3CCOCC3)CC2)n1C	n	n	n	n	n	x	x	x	x	x	x
Brc1ccc(-c2csc3ncnc(-n4nnc5ccccc54)c23)cc1	n	n	n	n	n	x	x	x	x	x	x
Cc1ccc(N=Nc2c(N)[nH]n3c(=O)cc(-c4ccccc4)nc23)cc1	n	n	n	-8.6	n	x	x	x	x	79%	n	TRPC4 sel inh 2=52%;TRPC4 spec=-17%;HEK293 MPD ctr 2-1=n;HEK293 MPD ctr-1=-220%
O=C(OCCN1CCCCC1)C1(c2ccccc2)CCCC1	n	n	n	-7.4	n	x	x	x	x	83%	x	TRPC4 sel inh 2=n;TRPC4 spec=19%;HEK293 MPD ctr 2-1=21%;HEK293 MPD ctr-1=16%
SMILES	TRPC4 act	TRPC4 potent	TRPC6 act	TRPC6 inhibitor	TRPC4 inh	HEK293 MPD ctr-2	HEK293 MPD ctr 2-2	TRPC4 ctr mod	TRPC4 ctr inh 2	TRPC6 block conf	TRPC6 act conf	others
Cc1ccc(Nc2nc(N)c3ccccc3n2)cc1Cl	n	n	n	-6.5	n	-127.5%	83.0%	-35.0%	79.0%	75.0%	n
Cc1ccc(-c2cc(C(=O)Nc3cc(C)on3)c3ccccc3n2)cc1	n	n	n	n	n	x	x	x	x	x	x
Cc1ccc(S(=O)(=O)N2CCCC2CNC(=O)C(=O)Nc2ccc(F)cc2F)cc1 (stereo not given)	n	n	n	n	n	x	x	x	x	x	x
CCN(CC)C(=O)CCc1nnc(CCc2c[nH]c3ccccc23)o1	n	n	n	n	n	x	x	x	x	x	x
COc1ccc(C2=NN(c3ccccc3)C(=O)/C2=C\c2ccc(O)c(OC)c2)cc1	n	n	n	-6.8	n	x	x	x	x	n	n	TRPC4 sel inh 2=n;TRPC4 spec=n;HEK293 MPD ctr 2-1=n;HEK293 MPD ctr-1=n
CCCCCCC(=O)N1CCCC(c2nc(-c3cccc(OC)c3)no2)C1 (stereo not given)	n	n	n	-5.9	n	n	n	10%	30%	64%	x
COc1ccc(NC(=S)NNc2ccc([N+](=O)[O-])cc2S(=O)(=O)Nc2ccc(C)cc2C)cc1	n	n	n	-6.8	n	x	x	x	x	n	n	TRPC4 sel inh 2=n;TRPC4 spec=n;HEK293 MPD ctr 2-1=n;HEK293 MPD ctr-1=n
Cc1ccc(OCCCCN2CCC(C)CC2)c(Br)c1	n	n	n	n	n	x	x	x	x	x	x
CCn1cc([N+](=O)[O-])c(C(=O)N2CCCCCC2)n1	n	n	n	n	n	x	x	x	x	x	x
